# PubChem BioAssay
# Values without a mark were called inactive. The source made the active and inactive calls.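 Rule for the calls, unless noted: active = growth inhibition above 25% in both replicates, a cutoff set 3 SD above the mean; inconclusive = above 25% in only one replicate; inactive = the rest.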
# Assay: OD615 S. cerevisiae growth inhibition, permissive medium, pilot counter-assay, permissive growth control for S. cerevisiae lifespan shortening project (AID 705)
# Conditions: OD615, 24 h, at 10 µM, active compounds read high
# Procedure, shortened: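 System: S. cerevisiae with engineered DeaD lifespan system / Measured by: absorbance (optical density) at 615 nm / Read-out: reduction in yeast growth (OD615) / Times: 4 h cell pre-growth, 24 h exposure at 30 °C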
row,SMILES,growth inhibition [%]
1,O=C(O)CCCC(=O)Nc1c(F)c(F)c(F)c(F)c1F,-5.5
2,O=C1CC(NCc2ccc3c(c2)OCO3)C(=O)N1CCc1ccccc1 (stereo not given),-16
3,O=S(=O)(NC1CCCCC1)c1ccc(Br)cc1,2.22
4,CCn1c2ccccc2c2nnc(SCC(=O)c3ccccc3)nc21,-1.37
5,COc1ccccc1C1NC(=O)NC(C)=C1C(=O)Nc1cccc(C)c1C (stereo not given),-5.33
6,CCOC(=O)c1[nH]c(C)c(C(=O)OCC)c1C,-9.48
7,Cc1ccc2c(c1)C(c1ccccc1)N(C(=O)c1ccc(Br)o1)CC(=O)N2 (stereo not given),-8.12
8,CCSC1=C(C#N)C(c2ccc(F)cc2)CC(=O)N1 (stereo not given),5.18
9,O/N=C1/CCc2cccc3cccc1c23,-11.1
10,COc1ccc(OCc2nnc(SCC(=O)O)n2N)cc1,-6.54
11,Cc1noc(NS(=O)(=O)c2ccc(N3Cc4ccccc4C3=O)cc2)c1C,-3.04
12,Cc1cc(C)c(OCC(=O)Nc2cccc(NC(=O)c3ccco3)c2)c(Br)c1,-3.62
13,O=C(Cn1cc2c(n1)CCCC2)Nc1ccccc1Br,-13
14,CCCC(=O)C1=C(O)C(C(=O)OC)C(C)(C)CC1=Nc1ccccc1 (stereo not given),-12.6
15,O=C(CCCN1C(=O)CSc2ncccc21)N1CCN(Cc2ccccc2)CC1,-1.92
16,CCOC(=O)c1c(C)c(C(=O)O)n(C)c1C,-12.4
17,CCOc1ccc(C2CC(c3cccc(C)c3)n3nc(N)nc3N2)cc1 (stereo not given),2.79
18,Cc1cccc(NC(=O)c2ccc(S(=O)(=O)N(C)C)cc2)c1,-8.26
19,COCCCNC(=O)c1cc2c(-c3ccc(Cl)cc3)nn(C)c2s1,-0.14
20,Cc1ccc(-c2nnc3n2N=C(c2ccccc2)CS3)cc1,-5.77

row,SMILES,growth inhibition [%]
1,COCCOC(=O)c1[nH]c2c(c1C)C(=O)CC(c1cc(OC)ccc1OC)C2 (stereo not given),-16.8
2,COc1ccc(OC)c(C2C(C(N)=O)=C(C)Nc3nc(CCCO)nn32)c1 (stereo not given),-12.9
3,CCOC(=O)Nc1ccc2ncn(C)c(=O)c2c1,-16.6
4,Cc1cc2c3nonc3ccc2n1-c1ccccc1,-16.1
5,O=C(Nc1ccc(F)cc1)C1CCC(N2C(=O)c3ccccc3C2=O)CC1 (stereo not given),-11.6
6,CCOc1ccc(-n2c(Cc3cc(=O)[nH]c(=O)[nH]3)nnc2SC(C)C(=O)OC)cc1 (stereo not given),-4.41
7,Cn1cccc1Cc1nnc(SCC(=O)N2CCCCCC2)n1-c1ccc(F)cc1,0.935
8,Cc1occc1C(=O)NCc1cccs1,-6.07
9,CCC(C)(C(=O)NC1CCCCC1)N(Cc1ccco1)C(=O)CC1NC(=O)NC1=O (stereo not given),-7.46
10,CCCCOC(=O)Cc1c(O)c2ccccc2[nH]c1=O,10.9
11,CCCC(=O)N=c1sc2cccc(F)c2n1C,-9.43
12,Cc1ccc(N2CCN(c3cc(C)nc4nc(C)nn34)CC2)c(C)c1,-17.8
13,CC(C)CCOc1cccc(C2c3c(oc4ccccc4c3=O)C(=O)N2CCCN2CCOCC2)c1 (stereo not given),-3.75
14,O=C1N=C(N2CCOCC2)SC1=C1CCCCC1,-8.5
15,CCOC(=O)N1CCC(N2CC34C=CC(O3)C(C(=O)Nc3ccc(F)cc3)C4C2=O)CC1 (stereo not given),-4.45
16,COC(=O)/C=C/S(=O)(=O)c1ccc(NC(C)=O)cc1,-15.3
17,Cc1ccc(C)c(NC(=O)CS(=O)(=O)c2cn(C)c3ccccc23)c1,-7.22
18,CCOC(=O)C1C(C)N=C2SCC(=O)N2C1c1cccc(Br)c1 (stereo not given),9.43
19,CCOc1ccc(NC(=O)c2cnc3scc(C)n3c2=O)cc1,-17.7
20,COC(=O)c1ccc(N=c2sc(C(=O)OC)cc(=O)n2C)cc1,-4.13

# Assay: Restrictive medium S. cerevisiae growth inhibition, OD615, pilot screen of yeast lifespan reduction project, restrictive growth control (AID 706;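 active = growth inhibition above a set limit, 3 SD over mean compound inhibition, in both replicates, cut at about 43% in these data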;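 note: modified DeaD lifespan yeast strain shifted to restrictive glucose medium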)
# Conditions: OD615, 48 h, at 10 µM, active compounds read high
# Procedure, shortened: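 System: Engineered S. cerevisiae DeaD strain | Buffer or medium: Glucose-based CSMM-D restrictive medium | Schedule: 4 h pre-incubation, 48 h exposure at 30 °C | Technique: Optical density at 615 nm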
row,SMILES,growth inhibition
1,O=C(O)CCCC(=O)Nc1c(F)c(F)c(F)c(F)c1F,-6.27%
2,O=C1CC(NCc2ccc3c(c2)OCO3)C(=O)N1CCc1ccccc1 (stereo not given),-11.1%
3,O=S(=O)(NC1CCCCC1)c1ccc(Br)cc1,1.47%
4,CCn1c2ccccc2c2nnc(SCC(=O)c3ccccc3)nc21,13.5%
5,COc1ccccc1C1NC(=O)NC(C)=C1C(=O)Nc1cccc(C)c1C (stereo not given),-10.3%
6,CCOC(=O)c1[nH]c(C)c(C(=O)OCC)c1C,1.48%
7,Cc1ccc2c(c1)C(c1ccccc1)N(C(=O)c1ccc(Br)o1)CC(=O)N2 (stereo not given),-8.66%
8,CCSC1=C(C#N)C(c2ccc(F)cc2)CC(=O)N1 (stereo not given),-4.98%
9,O/N=C1/CCc2cccc3cccc1c23,0.79%
10,COc1ccc(OCc2nnc(SCC(=O)O)n2N)cc1,5.32%
11,Cc1noc(NS(=O)(=O)c2ccc(N3Cc4ccccc4C3=O)cc2)c1C,0.35%
12,Cc1cc(C)c(OCC(=O)Nc2cccc(NC(=O)c3ccco3)c2)c(Br)c1,4.23%
13,O=C(Cn1cc2c(n1)CCCC2)Nc1ccccc1Br,-9.29%
14,CCCC(=O)C1=C(O)C(C(=O)OC)C(C)(C)CC1=Nc1ccccc1 (stereo not given),-6.79%
15,O=C(CCCN1C(=O)CSc2ncccc21)N1CCN(Cc2ccccc2)CC1,-2.68%
16,CCOC(=O)c1c(C)c(C(=O)O)n(C)c1C,-19.7%
17,CCOc1ccc(C2CC(c3cccc(C)c3)n3nc(N)nc3N2)cc1 (stereo not given),11.8%
18,Cc1cccc(NC(=O)c2ccc(S(=O)(=O)N(C)C)cc2)c1,-8.44%
19,COCCCNC(=O)c1cc2c(-c3ccc(Cl)cc3)nn(C)c2s1,1.75%
20,Cc1ccc(-c2nnc3n2N=C(c2ccccc2)CS3)cc1,6.07%

row,SMILES,growth inhibition
1,COCCOC(=O)c1[nH]c2c(c1C)C(=O)CC(c1cc(OC)ccc1OC)C2 (stereo not given),-12.3%
2,COc1ccc(OC)c(C2C(C(N)=O)=C(C)Nc3nc(CCCO)nn32)c1 (stereo not given),-20.6%
3,CCOC(=O)Nc1ccc2ncn(C)c(=O)c2c1,-8.55%
4,Cc1cc2c3nonc3ccc2n1-c1ccccc1,-15%
5,O=C(Nc1ccc(F)cc1)C1CCC(N2C(=O)c3ccccc3C2=O)CC1 (stereo not given),-20.7%
6,CCOc1ccc(-n2c(Cc3cc(=O)[nH]c(=O)[nH]3)nnc2SC(C)C(=O)OC)cc1 (stereo not given),2.84%
7,Cn1cccc1Cc1nnc(SCC(=O)N2CCCCCC2)n1-c1ccc(F)cc1,18%
8,Cc1occc1C(=O)NCc1cccs1,-2.95%
9,CCC(C)(C(=O)NC1CCCCC1)N(Cc1ccco1)C(=O)CC1NC(=O)NC1=O (stereo not given),-7.12%
10,CCCCOC(=O)Cc1c(O)c2ccccc2[nH]c1=O,12.5%
11,CCCC(=O)N=c1sc2cccc(F)c2n1C,-11.1%
12,Cc1ccc(N2CCN(c3cc(C)nc4nc(C)nn34)CC2)c(C)c1,25.7%
13,CC(C)CCOc1cccc(C2c3c(oc4ccccc4c3=O)C(=O)N2CCCN2CCOCC2)c1 (stereo not given),-23.9%
14,O=C1N=C(N2CCOCC2)SC1=C1CCCCC1,-2.34%
15,CCOC(=O)N1CCC(N2CC34C=CC(O3)C(C(=O)Nc3ccc(F)cc3)C4C2=O)CC1 (stereo not given),-3.7%
16,COC(=O)/C=C/S(=O)(=O)c1ccc(NC(C)=O)cc1,0.685%
17,Cc1ccc(C)c(NC(=O)CS(=O)(=O)c2cn(C)c3ccccc23)c1,2.97%
18,CCOC(=O)C1C(C)N=C2SCC(=O)N2C1c1cccc(Br)c1 (stereo not given),51.2% (active)
19,CCOc1ccc(NC(=O)c2cnc3scc(C)n3c2=O)cc1,3.42%
20,COC(=O)c1ccc(N=c2sc(C(=O)OC)cc(=O)n2C)cc1,-3.27%
